From PubChem
DNMT1 inh: inhibitors of human DNMT1 | P26358 | DNMT1 molecular beacon, Hinp1I cleavage, fluorescence | inhibition (reported as % activation of signal), % at 10 µM | actives 0.83% (n = 360,000); in the data active = inhibition above about 50%
Scp-1 inhibitor: inhibitors of human Scp-1 phosphatase; inhibition, % at 20 µM; Q9GZU7; Recombinant Scp1, phosphopeptide, malachite green phosphate absorbance; actives 0.88% (n = 340,000);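 active = inhibition above about 50% at 20 µM, limit read from the data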;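 also: plate controls were DMSO wells with enzyme for no effect and wells lacking enzyme for full effect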
Target sequence (Q9GZU7 76-261 limits assumed): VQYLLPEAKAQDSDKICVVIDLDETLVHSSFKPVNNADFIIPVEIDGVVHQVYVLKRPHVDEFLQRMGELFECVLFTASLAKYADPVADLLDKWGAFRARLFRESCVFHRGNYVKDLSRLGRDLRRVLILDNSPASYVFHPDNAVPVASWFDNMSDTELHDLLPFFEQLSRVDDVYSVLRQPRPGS
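System: truncated SCP-1 phosphatase (76-261aa); medium: Tris acetate buffer pH 5.5 with MgCl2 and Tween-20; incubation: 45 min room-temperature reaction, 5 min colour, 30 min stabiliser; compound: single 20 µM dose, 1% DMSO; reagent: Phosphorylated 17-residue peptide substrate; read-out: % inhibition at 20 µM; technique: colorimetric free-phosphate detection, absorbance 630 nm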
SUMO HTRF inh: inhibitors of human SUMOylation (UBC9); P63279; HTRF SUMOylation assay, SAE1/SAE2 + UBC9, in vitro; inhibition, % at 35 µM; actives 0.36% (n = 290,000); AID 2006; in the data active = inhibition above about 50%, passing the limit was not always enough
Target sequence (P63279 whole entry, looked up): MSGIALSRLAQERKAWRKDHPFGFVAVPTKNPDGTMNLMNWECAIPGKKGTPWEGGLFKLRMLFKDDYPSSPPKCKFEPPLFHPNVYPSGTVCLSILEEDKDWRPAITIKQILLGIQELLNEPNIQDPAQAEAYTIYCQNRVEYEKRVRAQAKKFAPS
STEP inh: STEP (human) phosphatase inhibition; P54829; recombinant STEP, OMFP fluorogenic substrate, fluorescence; inhibition, % at 20 µM; actives 0.25% (n = 360,000); AID 588621;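 active = inhibition at 20 µM, scaled per plate between control wells, above about 37%, limit read from the data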;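 also: 0% = DMSO with enzyme and substrate and 100% = substrate only without enzyme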
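System: STEP phosphatase, cell-free reaction; Buffer or medium: Bis-Tris pH 6.0 buffer with DTT, detergent; Incubation: 20 min at room temperature, dark; Measured by: fluorescence, 480/540 nm.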
LMPTP inh: LMPTP (human) inhibition | P24666 | recombinant LMPTP-A, OMFP fluorogenic substrate, fluorescence intensity | inhibition, % at 20 µM | actives 0.22% (n = 360,000) | AID 651560;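 active = compounds that cut the enzyme signal by at least half of the control window in the single-dose screen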;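 also: plate controls were DMSO wells with enzyme plus substrate for no effect and substrate without enzyme for full effect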
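Test system: LMPTP-A, protein tyrosine phosphatase of low molecular weight; Input: 0.625 nM enzyme; Incubation: 50 min dark incubation at room temperature; Signal: endpoint fluorescence intensity from OMFP dephosphorylation; Read-out basis: % inhibition versus control wells.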
SUMO1 PPI mod: modulators of human SUMO1-mediated protein-protein interactions; P63165; SUMO1 binding to a labelled peptide, TR-FRET, 1 h; inhibition, % at 20 µM; actives 0.33% (n = 360,000); in the data active = inhibition above about 37%
Beacon interf DR: beacon fluorescence artifact, dose response counter-screen. shares compounds with DNMT1 inh. molecular beacon fluorescence, spectral interference counter-screen. IC50, µM. 200 tested, under 10 active. AID 602382; call rule not given here
DNMT1 inh conf: confirmation of human DNMT1 inhibitors; DNMT1 molecular beacon HinP1I cleavage, fluorescence; AID 602385; actives 8% (n = 2,300); shares compounds with DNMT1 inh; inhibition, % at 10 µM;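 active = average inhibition of at least 30% in the single-concentration confirmation test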
Beacon interf: counter-screen for DNMT1 inhibitors: spectral interference | shares compounds with DNMT1 inh | DNMT1 molecular beacon spectral interference counterscreen, fluorescence 485/520 | activation (fluorescence interference), % at 10 µM | actives 1% (n = 2,300) | AID 602387;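 active = activation of at least 30% at 10 µM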;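 also: DNMT1 catalytic domain with a HinP1I cleavage step and a FAM/dabcyl DNA beacon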
Active calls of the source: *; · = no result shown. Most compounds without a hit are left out; they make up all but 1.9% or so of the library.

SMILES	DNMT1 inh	Scp-1 inhibitor	SUMO HTRF inh	STEP inh	LMPTP inh	SUMO1 PPI mod	DNMT1 inh conf	Beacon interf	others
Cc1ccccc1C(=O)Nc1ccc2c(C#N)c3nc4ccccc4nc3n2c1	66*	94*	49	-1	11	26	4	-3
CC[C@@H](NC(=O)Cn1cc(C)c(=O)[nH]c1=O)c1ccccc1	0	1	·	-2	-1	0	·	·
COc1ccc2cc3cc(C(=O)Nc4ccc5c(c4)OCO5)oc3nc2c1	60*	1	41	-3	1	-2	1	0
O=Cc1ccc(-c2nc3ccccc3s2)o1	0	-1	15	0	0	-20	·	·
CCOC(=O)C1=C(C)N=c2s/c(=C/c3ccc(OCC(=O)O)c(OC)c3)c(=O)n2C1c1ccc(Cl)cc1 (stereo not drawn)	58*	51*	·	36	3	7	59*	-1	Beacon interf DR=>99
O=C(COC(=O)c1ccc(=O)[nH]c1)Nc1cccc(S(=O)(=O)N2CCOCC2)c1	2	-1	-10	0	0	4	·	·
CCN(C(=O)Cn1c(=O)n(-c2cc(OC)c(OC)c(OC)c2)c(=O)c2ccccc21)c1cccc(C)c1	130*	-8	12	-3	-1	4	3	2
Cc1ccc([C@H]2N[C@]3(CCCN(Cc4ccc(Br)cc4)C3=O)[C@H]3C(=O)N(C)C(=O)[C@@H]23)cc1	-22	·	·	-1	-1	11	·	·
O=C(NCCc1c[nH]c2ccccc12)c1ccc2c(c1)OCO2	-2	-10	-2	3	0	0	·	·
O=C(Nc1cnn(C23CC4CC(CC(C4)C2)C3)c1)c1cnn2c(C(F)(F)F)cc(-c3ccco3)nc12	58*	9	33	8	3	0	-2	-2
Cc1ccc(NC(=O)c2nc[nH]c2C(=O)NCCCCNC(=O)c2[nH]cnc2C(=O)Nc2ccc(C)cc2)cc1	89*	-9	·	-4	2	3	2	-4
CCOC(=O)c1c(NC(=O)C2CCCO2)sc(C(=O)OC(C)(C)C)c1C (stereo not drawn)	51*	0	9	8	2	5	2	5
Cc1ccc(NC(=O)CCC(=O)OCC(=O)c2ccc(-c3ccccc3)cc2)cc1	51*	-4	55	0	1	3	5	0
CC1(C)OC(=O)C2=C(C[C@@H](CCC(F)(F)F)O[C@H]2c2ccc(F)cc2)O1	-1	·	·	-3	-1	5	·	·
COc1ccc(CCN(C)C2CCCN(S(=O)(=O)c3ccccc3)C2)cc1OC (stereo not drawn)	3	-4	-1	1	0	1	·	·
COC(=O)C1=C(O)/C(=C\c2ccc(CNC(=O)C(=O)Nc3ccc(C)cc3)o2)N=C1C	96*	-7	-14	5	16	20	4	4
CN(C)CCc1cc2c(c3c1ccc1ccccc13)OCO2	60*	-4	7	4	-1	-15	37*	6	Beacon interf DR=>99
Cc1nc(NCc2cccnc2)c2c3c(sc2n1)CCCC3	51*	-6	-1	27	4	4	1	-5
C=CCn1c(N)c(C(=O)OC(C)CC)c2nc3ccccc3nc21 (stereo not drawn)	70*	1	39	1	9	38	8	7
CCc1ccc(-c2nc(NC(=O)c3ccc(OCC(=O)Nc4ccc(F)cc4)c(OC)c3)sc2C)cc1	61*	-5	-10	1	-1	-12	0	1
CCN(C(=O)COC(=O)/C=C/c1ccco1)C1CCCCC1	75*	72*	·	20	7	-15	6	3
NC(=O)CSc1nc2scc(-c3ccco3)c2c(=O)n1-c1ccccc1	50*	-2	26	4	47	13	3	1
O=C(O)CCCN1C(=O)/C(=C\c2ccccc2OCc2ccccc2)SC1=S	1	-6	17	4	5	14	·	·
